Rows were chosen to be rich in hits. Some 3% of all compounds tested hit in one or more screens of this group.
5HT1E ag: 5-HT1E (human) receptor agonism; P28566; 65,000 tested, 0.69% active; activation, % at 6 µM; CHO 5-HT1E Ga15 NFAT-bla reporter, FRET; 0% DMSO wells, 100% control agonist wells; AID 574;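 active = activation above a set limit, the screen-wide mean activation plus 3 SD, cut at about 8.5% in these data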;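 note: 100% = positive control agonist at 1 µM giving full maximal response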
5HT1a antag: 5-HT1a (human) receptor antagonism; CHO 5-HT1a Ga15 NFAT-bla reporter, antagonist mode; P08908; inhibition, % at 10 µM; 62,000 tested, 0.68% active; AID 612;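 active = inhibition above the mean of all tested compounds plus 3 SD, cut at about 43% in these data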;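 note: receptor stimulated by 5-CT agonist at 100 nM near EC80; beta-lactamase reporter measured by ratiometric fluorescence of a cleavable substrate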
HTR1A agonist: activates the human 5-HT1a serotonin receptor | P08908 | CHO 5-HT1a Ga15 NFAT-bla reporter, FRET ratio; 0% basal, 100% maximal reference agonist | activation, % at 10 µM | 65,000 tested, 0.56% active | AID 567;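 active = activation above the screen-wide mean activation plus 3 SD, cut at about 19% in these data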;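 note: 0% = DMSO wells and 100% = 5-CT at EC100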
5HT1E antag: 5-HT1E (human) receptor antagonism; P28566; CHO 5-HT1E Ga15 NFAT-bla reporter, FRET, antagonist; inhibition, % at 6 µM; 65,000 tested, 0.99% active; AID 571;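 active = inhibition above a set limit, the mean inhibition across every tested compound plus 3 SD, cut at about 29% in these data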;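 note: signal is the 460 over 535 nm emission ratio of beta-lactamase substrate; 0% = agonist plus DMSO wells and 100% = wells without agonist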
S1P3 agonist: agonists of human S1P3 receptor; Q99500; S1P3 NFAT-BLA reporter cells, agonism, FRET ratio; relative to 1 µM S1P, basal subtracted; activation, % at 4.5 µM; 60,000 tested, 0.1% active;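 active = activation above the screen-wide mean plus 3 SD, cut at about 4.5% in these data, passing the limit was not always enough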
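Measure – % activation relative to 1 µM S1P (100%), per plate · System – stable CHO line with human S1P3, Gα16, NFAT-BLA reporter · Timing – cells plated overnight, compound 4 h 37 °C, substrate 2 h RT · Technique – fluorescent BLA substrate, ex 405 nm, em 460/535 nm ratio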
S1P1 ag-PAM: S1P1 (human) agonism or agonism potentiation; P21453; S1P1 CRE-bla cells, forskolin, beta-lactamase FRET, potentiator mode; S1P1 agonist co-added at EC20, 2 nM; 100% = saturating reference agonist, 0% = basal; activation, % at 9.5 µM; 56,000 tested, 0.57% active; AID 449;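 active = activation above a cutoff set at the mean activation of all tested compounds plus 3 SD, cut at about 54% in these data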;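 note: forskolin at 4 µM as EC80 and the EC20 agonist is SEW2871; 100% = SEW2871 at its EC100 plus forskolin at EC80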
Target sequence (P21453 whole entry, looked up): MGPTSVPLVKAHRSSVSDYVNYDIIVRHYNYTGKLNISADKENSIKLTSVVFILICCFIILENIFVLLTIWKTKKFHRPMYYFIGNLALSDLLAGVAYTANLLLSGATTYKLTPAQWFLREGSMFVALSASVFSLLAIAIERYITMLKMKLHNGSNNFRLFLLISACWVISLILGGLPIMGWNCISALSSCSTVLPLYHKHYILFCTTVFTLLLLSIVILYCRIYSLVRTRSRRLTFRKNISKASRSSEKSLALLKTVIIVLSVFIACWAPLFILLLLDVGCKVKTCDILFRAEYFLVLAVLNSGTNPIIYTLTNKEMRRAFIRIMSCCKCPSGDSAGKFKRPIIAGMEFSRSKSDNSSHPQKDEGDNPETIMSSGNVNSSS
The depositor's hits bear a star; . = no result given.

SMILES	5HT1E ag	5HT1a antag	HTR1A agonist	5HT1E antag	S1P3 agonist	S1P1 ag-PAM
CCCCc1ccc(Nc2nc(CCC)cc(=O)[nH]2)cc1	0	45*	-2	6	-2	7
N#Cc1nc(-c2cccs2)oc1NCCc1ccccc1	-1	.	4	36*	-4	2
CCCCC(c1nnnn1C1CCCC1)N1CCN(C2CCCCC2)CC1 (stereo unspecified)	0	50*	-1	5	0	-5
COc1ccccc1NC(=O)C(C)NS(=O)(=O)c1ccccc1 (stereo unspecified)	-1	-5	-1	6	-1	2
COCCCNC(=O)c1ccccc1NS(=O)(=O)c1ccc(C)cc1	1	-15	0	-5	-1	-19
Cc1ccc(C)n1NC(=O)c1ccc(Cl)cc1Cl	-1	18	-1	2	0	7
Cc1ccc2[nH]c(-c3ccccc3)cc(=O)c2c1	0	35	-4	70*	-2	4
Oc1c(CN2CCCCC2)cc(COCc2ccccc2)c2cccnc12	2	30	-2	48*	0	13
CCOC(=O)c1c(NC(=O)CSc2n[nH]c(-c3ccco3)n2)sc(C)c1C	0	22	2	44*	0	-2
O=C(O)c1ccccc1S	-1	.	-3	0	0	-7
CCCOCCOC(=O)c1[nH]c2c(c1C)C(=O)CC(c1cc(OC)ccc1OC)C2 (stereo unspecified)	0	76*	0	81*	-2	15
CCOc1cc(C)c(S(=O)(=O)Nc2ccc(Cl)cn2)cc1C	27*	12	-2	7	0	26
COCCCNC(=O)c1c(N)n(/N=C/c2cccs2)c2nc3ccccc3nc12	26*	.	86*	-31	3	-123
COc1cccc(Oc2cnc(N)nc2-c2ccc(OC)cc2O)c1	0	22	-1	26	-2	13
O=C(NC1=NCCS1)c1cc(-c2ccccc2)nn1-c1ccccc1	1	2	0	-22	11*	52
CCOC(=O)C1=C(C)N=C2SC(C)C(=O)N2C1c1ccc(OCC)c(OCC)c1 (stereo unspecified)	0	2	1	7	1	1
CCN(CC)CCNC(=O)c1sc2nc(-c3ccccc3)cn2c1C	1	2	-3	0	-1	-10
CCc1cccc(OCC(=O)Nc2ccc(S(=O)(=O)Nc3onc(C)c3C)cc2)c1	0	14	-2	-2	-1	-6
c1ccc(-c2cc3c(ccc4nonc43)nn2)cc1	0	-5	-1	-6	-1	-26
Cc1nn(-c2ccccc2)c(C)c1NS(=O)(=O)c1ccccc1	-1	10	-1	36*	0	-22
COc1ccc(NC(=O)C(NS(=O)(=O)c2ccc3c(c2)CCCN3C(C)=O)C(C)C)c(OC)c1 (stereo unspecified)	17*	-5	-4	-9	0	-1
O=C(Nc1ccc(S(=O)(=O)C(F)F)cc1)c1cccc(S(=O)(=O)N2CCOCC2)c1	0	2	20*	-2	0	.
O=S(=O)(Nc1cccc2ncccc12)c1cccs1	1	84*	-7	79*	1	28
CCOc1ncccc1C(=O)OCc1cc(=O)n2c(n1)sc1ccccc12	0	-7	-3	8	0	-2
CCc1ccc(-c2nc(-c3ccncc3)no2)cc1	0	2	0	-6	-1	76*
SMILES	5HT1E ag	5HT1a antag	HTR1A agonist	5HT1E antag	S1P3 agonist	S1P1 ag-PAM
c1ccc(-c2nc3nonc3nc2-c2ccccc2)cc1	-1	33	-3	16	6.1*	4
CCOc1ccc(-c2noc(-c3cccnc3)n2)cc1OC	1	-9	-3	3	-1	114*
O=C(c1ccc(Cl)cc1)c1ccc(OCC(O)CN2CCOCC2)cc1 (stereo unspecified)	9.1*	1	0	6	-1	-10
CCOC1(OCC)N=C(N)C2(C#N)C(c3ccc(NC(C)=O)cc3)C12C#N (stereo unspecified)	1	-8	-2	-7	1	-26
CC(NC(=O)C1CCCN(S(=O)(=O)c2cnc[nH]2)C1)c1ccccc1 (stereo unspecified)	0	-8	-2	3	0	-7
COc1ccc(-c2cn3c4c(sc3n2)CCCC4)cc1	0	14	-3	6	0	.
N#Cc1c(-c2ccco2)cc(C2CC2)nc1N	-1	.	4	24	-3	-51
N#Cc1nc(-c2ccco2)oc1NCCc1ccccc1	0	-13	-1	5	0	-17
Nc1c(C(=O)NCc2ccc3c(c2)OCO3)c2nc3ccccc3nc2n1CCCN1CCOCC1	13*	-15	37*	-7	7.9*	-137
COc1ccc(-c2nc(N)ncc2Oc2ccccc2Br)c(O)c1	-1	44*	0	28	-1	1
COc1ccccc1C(c1nnnn1Cc1ccccc1)N1CCN(c2nc3ccccc3s2)CC1 (stereo unspecified)	1	44*	3	-9	-1	4
O=C(OC1CCOC1=O)c1cncc(Br)c1 (stereo unspecified)	43*	-15	-3	1	-1	3
Nc1nnc(-c2ccccc2)c(-c2ccccc2)n1	1	-10	-1	5	0	-46
COc1ccc(C(=O)N2c3cc4c(cc3C(C)=CC2(C)C)OCO4)cc1	-1	54*	-1	5	-1	40
Cc1ccc(C)c(-n2nnnc2Sc2nnnn2-c2ccccc2)c1	-1	46*	-1	25	-1	56
CCOC(=O)c1c(COc2ccccc2)oc2ccc(O)cc12	0	20	0	8	-2	0
Fc1ccccc1/C=N/n1cnnc1	0	.	2	-8	-2	2
N#Cc1c(NC(=O)CCC(=O)O)sc2c1CCCC2	0	.	-1	-6	-2	-4
Cc1cccc(OCCCCc2c(C)n[nH]c2C)c1C	-1	12	-3	8	-2	112*
Cc1cccn2c(=O)c3cc(C(=O)N4CCN(c5ccccc5)CC4)n(C)c3nc12	2	-8	-1	-1	-1	-19

Source: PubChem BioAssay (The Scripps Research Institute Molecular Screening Center)
